In ChEMBL document CHEMBL4689842, “EUbOPEN Chemogenomics Library wave 1” (2021):
Several values for one entry are separate records, joined by “and”; a condition that tells them apart may be missing. Identical values can stand only once.

Tested on: Fibroblast
Assay: Multiplex assay against human fibroblast
Type: toxicity, cell-based
Method in brief: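 Tubulin, mitochondrial-mass and membrane-permeability phenotypes are per cents of healthy-nucleus cells. Cells were gated by CellPathfinder machine learning into Hoechst high-intensity objects or normal cells, normal cells into healthy, pyknosed or fragmented nuclei, and pyknosed cells into mitotic or apoptotic. Before that, live cells stained at seeding with Hoechst33342, BioTracker Green Microtubule Cytoskeleton Dye, MitoTracker Red and Annexin V Alexa Fluor 680 were imaged on a CQ1 microscope at 37°C and 5% CO2 after compound addition.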

[1] = 12 h, 1 µM, compound concentration 1 uM, replicate 1
[2] = 12 h, 1 µM, compound concentration 1 uM, replicate 2
[3] = 12 h, 10 µM, compound concentration 10 uM, replicate 1
[4] = 12 h, 10 µM, compound concentration 10 uM, replicate 2
[5] = 24 h, 1 µM, compound concentration 1 uM, replicate 1
[6] = 24 h, 1 µM, compound concentration 1 uM, replicate 2
[7] = 24 h, 10 µM, compound concentration 10 uM, replicate 1
[8] = 24 h, 10 µM, compound concentration 10 uM, replicate 2
[9] = 48 h, 1 µM, compound concentration 1 uM, replicate 1
[10] = 48 h, 1 µM, compound concentration 1 uM, replicate 2
[11] = 48 h, 10 µM, compound concentration 10 uM, replicate 1
[12] = 48 h, 10 µM, compound concentration 10 uM, replicate 2

SMILES: CS(=O)(=O)N1CCCC(NC(=O)[C@H](CCC2CCCCC2)NC(=O)c2ccc(CNC(=O)c3cnc4ccccn34)cc2)C1 (some centres undefined) [SR-302]
- Population Apoptotic (%) [1]: 63% [middle of 4 runs]
- Population Fragmented Nuclei (%) [1]: 16% and 17% and 20%
- Population Healthy Nuclei (%) [1]: 42% [middle of 4 runs]
- Population Hoechst High Intensity Objects (%) [1]: 15% [middle of 4 runs]
- Population Membrane Permeable-Phenotype (%) [1]: 31% and 23%
- Population Mitochondria Different-Phenotype (%) [1]: 10% [middle of 4 runs]
- Population Mitotic Cells (%) [1]: 42% [middle of 4 runs]
- Population Normal (%) [1]: 85% and 84% and 80% and 87%
- Population Pyknosed Nuclei (%) [1]: 55% and 40% and 41%
- Population Apoptotic (%) [2]: 40% and 33% and 20%
- Population Healthy Nuclei (%) [2]: 81% [middle of 4 runs]
- Population Membrane Permeable-Phenotype (%) [2]: 0% and 7% and 2%
- Population Mitochondria Different-Phenotype (%) [2]: 6% and 7% and 9%
- Population Mitotic Cells (%) [2]: 60% and 66% and 80%
- Population Normal (%) [2]: 75% and 93% and 83% and 97%
- Population Pyknosed Nuclei (%) [2]: 12% [middle of 4 runs]
- Total Cell Count [2]: 84 and 98 and 59
- Population Apoptotic (%) [3]: 56% [middle of 4 runs]
- Population Fragmented Nuclei (%) [3]: 26% [middle of 4 runs]
- Population Healthy Nuclei (%) [3]: 20% and 32% and 52%
- Population Hoechst High Intensity Objects (%) [3]: 11% and 19% and 9%
- Population Membrane Permeable-Phenotype (%) [3]: 20% [middle of 4 runs]
- Population Mitotic Cells (%) [3]: 48% [middle of 4 runs]
- Population Normal (%) [3]: 88% and 80% and 91%
- Population Pyknosed Nuclei (%) [3]: 51% [middle of 4 runs]
- Population Tubulin-Different-Phenotype (%) [3]: 86% [middle of 4 runs]
- Total Cell Count [3]: 137 [middle of 4 runs]
- Population Apoptotic (%) [4]: 71% [middle of 4 runs]
- Population Healthy Nuclei (%) [4]: 34% and 80% and 83%
- Population Membrane Permeable-Phenotype (%) [4]: 18% and 23% and 11%
- Population Normal (%) [4]: 66% and 92% and 93% and 96%
- Population Pyknosed Nuclei (%) [4]: 17% and 7% and 9%
- Population Tubulin-Different-Phenotype (%) [4]: 91% [middle of 4 runs]
- Total Cell Count [4]: 77 [middle of 4 runs]
- Population Apoptotic (%) [5]: 72% [middle of 4 runs]
- Population Fragmented Nuclei (%) [5]: 25% [middle of 4 runs]
- Population Healthy Nuclei (%) [5]: 51% [middle of 4 runs]
- Population Hoechst High Intensity Objects (%) [5]: 17% [middle of 4 runs]
- Population Mitochondria Different-Phenotype (%) [5]: 7% [middle of 4 runs]
- Population Mitotic Cells (%) [5]: 40% [middle of 4 runs]
- Population Normal (%) [5]: 85% and 77% and 82% and 83%
- Population Pyknosed Nuclei (%) [5]: 28% [middle of 4 runs]
- Population Membrane Permeable-Phenotype (%) [6]: 0% and 5% and 1%
- Population Mitochondria Different-Phenotype (%) [6]: 6% and 8% and 4%
- Population Mitotic Cells (%) [6]: 66% [middle of 4 runs]
- Population Normal (%) [6]: 76% and 95%
- Total Cell Count [6]: 97 [middle of 4 runs]
- Population Apoptotic (%) [7]: 57% [middle of 4 runs]
- Population Fragmented Nuclei (%) [7]: 24% [middle of 4 runs]
- Population Healthy Nuclei (%) [7]: 37% and 27% and 59%
- Population Hoechst High Intensity Objects (%) [7]: 10% [middle of 4 runs]
- Population Mitotic Cells (%) [7]: 51% [middle of 4 runs]
- Population Normal (%) [7]: 100% and 89% and 80% and 92%
- Population Pyknosed Nuclei (%) [7]: 51% [middle of 4 runs]
- Population Tubulin-Different-Phenotype (%) [7]: 82% [middle of 4 runs]
- Population Apoptotic (%) [8]: 55% [middle of 4 runs]
- Population Membrane Permeable-Phenotype (%) [8]: 16% [middle of 4 runs]
- Population Mitochondria Different-Phenotype (%) [8]: 75% [middle of 4 runs]
- Population Mitotic Cells (%) [8]: 45% [middle of 4 runs]
- Population Normal (%) [8]: 62% and 88% and 95% and 94%
- Population Pyknosed Nuclei (%) [8]: 24% and 15% and 13%
- Population Tubulin-Different-Phenotype (%) [8]: 72% [middle of 4 runs]
- Total Cell Count [8]: 88 [middle of 4 runs]
- Population Apoptotic (%) [9]: 58% and 70% and 55%
- Population Fragmented Nuclei (%) [9]: 42% and 31% and 22%
- Population Healthy Nuclei (%) [9]: 40% and 46% and 52%
- Population Hoechst High Intensity Objects (%) [9]: 18% and 24% and 20%
- Population Membrane Permeable-Phenotype (%) [9]: 14% and 36% and 20%
- Population Mitochondria Different-Phenotype (%) [9]: 7% and 13% and 5%
- Population Mitotic Cells (%) [9]: 41% and 30% and 44%
- Population Normal (%) [9]: 81% and 75% and 79%
- Population Pyknosed Nuclei (%) [9]: 17% and 21% and 24%
- Population Tubulin-Different-Phenotype (%) [9]: 42% and 59% and 28%
- Total Cell Count [9]: 86 and 62 and 93
- Population Fragmented Nuclei (%) [10]: 19% and 14% and 23%
- Population Healthy Nuclei (%) [10]: 79% and 82% and 72%
- Population Hoechst High Intensity Objects (%) [10]: 13% and 8% and 15%
- Population Membrane Permeable-Phenotype (%) [10]: 9% and 7%
- Population Mitochondria Different-Phenotype (%) [10]: 0% and 4%
- Population Normal (%) [10]: 86% and 91% and 84%
- Total Cell Count [10]: 105 and 83 and 107
- Population Apoptotic (%) [11]: 53% and 87% and 50%
- Population Fragmented Nuclei (%) [11]: 31% and 64% and 30%
- Population Healthy Nuclei (%) [11]: 47% and 22% and 30%
- Population Hoechst High Intensity Objects (%) [11]: 27% and 36% and 28%
- Population Mitochondria Different-Phenotype (%) [11]: 33% and 50% and 53%
- Population Normal (%) [11]: 72% and 63% and 71%
- Population Tubulin-Different-Phenotype (%) [11]: 70% and 64% and 92%
- Total Cell Count [11]: 87 and 97 and 118
- Population Apoptotic (%) [12]: 66% and 44%
- Population Fragmented Nuclei (%) [12]: 35% and 26% and 27%
- Population Healthy Nuclei (%) [12]: 60% and 65% and 62%
- Population Membrane Permeable-Phenotype (%) [12]: 7% and 5%
- Population Mitochondria Different-Phenotype (%) [12]: 37% and 45%
- Population Mitotic Cells (%) [12]: 33% and 55%
- Population Normal (%) [12]: 98% and 90%
- Population Pyknosed Nuclei (%) [12]: 4% and 7% and 10%
- Population Tubulin-Different-Phenotype (%) [12]: 91% and 93% and 96%
- Total Cell Count [12]: 133 and 139
